Measured values gathered from unrelated publications.
Compare with care: the assays were run in different laboratories.

Cc1cc2sc(N)nc2c2cccnc12  Tmax (female BALB/c mouse; plasma; intraperitoneal; 30 mg/kg; single dose): 15 min
CC(=O)O[C@@]12CO[C@@H]1C[C@H](O)[C@@]1(C)C(=O)[C@H](O)C3=C(C)[C@@H](OC(=O)[C@H](O)[C@@H](NC(=O)OC(C)(C)C)c4ccccc4)C[C@@](O)([C@@H](OC(=O)c4ccccc4)[C@H]21)C3(C)C  Tmax (male Kunming mouse; liver; oral; 20 mg/kg): 30 min
Cc1c(C(=O)O)ccc2c3n(nc12)[C@@H]1[C@H](C3)N(CC2CC2)[C@@]2(C(=O)Nc3cc(Cl)ccc32)[C@H]1c1cccc(Cl)c1F  Tmax (female mouse; plasma; oral; 5 mg/kg): 282 min
C=CS(=O)(=O)c1ccc(Nc2nc(OCC3CCCCC3)c3nc[nH]c3n2)cc1  Tmax (male BALB/c mouse; plasma; intraperitoneal; 20 mg/kg; single dose): 4.8 min
CCOc1ccc(N(C)S(=O)(=O)c2cc(Cl)sc2C(=O)Nc2cc(Cl)cc(C(=O)O)c2)cc1OC  Tmax (male C57BL/6 mouse; plasma; intraperitoneal; 10 mg/kg): 15 min
Nc1ncn([C@H]2C[C@H](O)[C@@H](CO)O2)c(=O)n1  Tmax (female C57BL/6 mouse; plasma; oral; 0.4 mg/kg): 4.98 min
CC(C(=O)Nc1c(F)cccc1F)N1CCN(c2ccccc2)CC1 (centres unmarked)  Tmax (female C57BL/6 mouse; brain; intraperitoneal; 10 mg/kg): 15 min
C[C@@H](N[C@H]1CCN(c2ccc(CC(=O)O)cc2)C1)c1cccc2ccccc12  Tmax (male CD-1 mouse; plasma; subcutaneous; 3 mg/kg; single dose): 60 min
COc1cc2c(NC3CCN(CCCC(=O)NCCCCCCCCCCCC(=O)N[C@H](C(=O)N4C[C@H](O)C[C@H]4C(=O)NCc4ccc(-c5scnc5C)cc4)C(C)(C)C)CC3)nc(N3CCC(F)(F)CC3)nc2cc1OCCCN1CCCC1  Tmax (male C57BL/6 mouse; plasma; intraperitoneal; 50 mg/kg; single dose): 30 min
C[C@@H](NCCCc1cccc(C(F)(F)F)c1)c1cccc2ccccc12  Tmax (male CD-1 mouse; plasma; subcutaneous; 3 mg/kg; single dose): 15 min
CCN1CCN(Cc2ccc(NC(=O)c3ccc(C)c(NC(=O)c4cncc(-c5cccs5)c4)c3)cc2C(F)(F)F)CC1  Tmax (mouse; plasma; intraperitoneal; 20 mg/kg; single dose): 30 min
